Screens as filed in PubChem.
PKA-R2B act – activates the human PKA-R2B holoenzyme complex. P22694+P31323. PKA-R2B holoenzyme dissociation, Cy5-IP20 fluorescence polarization; R2B truncated from residue 108, S112A mutant; 0% DMSO only, 100% 113 µM cGMP. activation, % at 11.4 µM. actives 0.079% (n = 340,000);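 active means activation above a cutoff set at the mean over all compounds plus 3 SD, cut at about 18% in these data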;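 further: higher means more holoenzyme dissociation and a rise in polarization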
S100A4 inh HTS – blocks human S100A4 binding to myosin IIA peptide; P26447; S100A4/TAMRA-MyoIIA peptide fluorescence polarization; inhibition, % at 10.7 µM; actives 0.14% (n = 360,000);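 active means mean inhibition of at least 70% across replicates, with every replicate also reaching that level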
Target sequence (P26447 whole entry, looked up): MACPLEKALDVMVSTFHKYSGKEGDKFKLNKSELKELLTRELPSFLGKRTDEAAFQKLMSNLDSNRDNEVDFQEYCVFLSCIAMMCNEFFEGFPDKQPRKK
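Material: S100A4 monomer (human). Medium: Calcium-containing HEPES buffer, pH 7.2. Probe or stimulus: labelled myosin peptide probe, 5 nM. Compound dosing: one concentration per compound. Timing: polarization read 5 min after assay mix addition, stable 5–60 min. Benchmarks: DMSO as neutral control, TFP as positive control.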
CRFR2-BP antag – CRF-BP/CRF-R2 complex antagonism; inhibition, % at 11.8 µM; actives 0.59% (n = 350,000); HEK293 CRF-R2/CRF-BP, CRF-induced calcium fluorescence;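 active means inhibition of the ligand-induced calcium signal above about 50% at the single tested concentration, limit read from the data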
SIRT5 block – inhibitors of human sirtuin-5 desuccinylase. actives 1.1% (n = 330,000). inhibition, % at 15 µM. Q9NXA8. AID 652115. Purified SirT5, succinyl-peptide AMC, trypsin-coupled fluorescence; in the data active means inhibition above about 15%
Target sequence (Q9NXA8 whole entry, looked up): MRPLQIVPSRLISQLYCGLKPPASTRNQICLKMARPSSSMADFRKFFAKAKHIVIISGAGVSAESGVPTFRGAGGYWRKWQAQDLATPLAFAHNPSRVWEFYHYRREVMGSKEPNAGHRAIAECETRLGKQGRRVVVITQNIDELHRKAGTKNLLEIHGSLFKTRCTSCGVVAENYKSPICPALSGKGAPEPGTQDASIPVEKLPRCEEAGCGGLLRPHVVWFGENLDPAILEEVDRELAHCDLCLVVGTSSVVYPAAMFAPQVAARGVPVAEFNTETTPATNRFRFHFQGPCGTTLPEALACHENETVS
PKA-R1A act – activators of PKA-R1A complex | PKA-R1A dissociation, Cy5-IP20 fluorescence polarization; scaled: DMSO 0%, 113 µM cGMP 100% | activation, % at 11.4 µM | actives 0.083% (n = 340,000) | AID 504707;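 active means percent activation above the mean of all tested compounds plus 3 SD, cut at about 19% in these data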;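 further: higher means more PKAc released from R1A so a rise in polarization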
An asterisk follows results filed as active; ! = not confirmed by another sample. Only some compounds are listed: those with a hit (about 1.5% of all), similar ones and a draw of the others.

How did Cc1noc(C)c1S(=O)(=O)Nc1ccc2c(c1)C(=O)N([C@@H](C)CO)C[C@@H](C)[C@@H](CN(C)Cc1ccc(C(F)(F)F)cc1)OCCCC[C@@H](C)O2 do in these assays?
S100A4 inh HTS: 5.4; SIRT5 block: 27.4*

What do the screens show for `C[C@@H]1CN([C@H](C)CO)C(=O)c2cccc(NC(=O)C3CCCCC3)c2O[C@@H]1CN(C)CC1CC1`?
S100A4 inh HTS: -11.4; SIRT5 block: 21.3*

What do the screens show for `CCC(C)(C)n1nnnc1C(c1ccc(C)cc1)N1CCN(C(=O)c2ccco2)CC1` (stereo not drawn)?
PKA-R2B act: -8.3; CRFR2-BP antag: 9.1; PKA-R1A act: -5.5

What do the screens show for `O=C(Nc1ccccc1)[C@@H]1[C@@H](CO)[C@@H]2Cn3c(cccc3=O)[C@@H]2N1CC1CC1`?
S100A4 inh HTS: -1.7; SIRT5 block: 16.0*

What do the screens show for `CCC(=O)N1CC[C@@H]2[C@H](CO)Nc3ccc(C#Cc4ccc(OC)cc4)cc3[C@@H]21`?
S100A4 inh HTS: -2.0; SIRT5 block: 16.8*

What do the screens show for `C[C@H](CO)N1C[C@H](C)[C@H](CN(C)Cc2ccncc2)Oc2ncc(C#CCN(C)C)cc2C1=O`?
S100A4 inh HTS: 5.9; SIRT5 block: 40.8*!

What do the screens show for `CN1CCN(C(=O)C[C@@H]2CC[C@H]3[C@@H](COC[C@@H](O)CN3C(=O)Nc3ccc(F)cc3)O2)CC1`?
S100A4 inh HTS: -5.8; SIRT5 block: 2.4

How did CC(C)NC(=O)N[C@H]1C=C[C@@H](CC(=O)NCc2ccc(Oc3ccccc3)cc2)O[C@@H]1CO do in these assays?
S100A4 inh HTS: -7.1; SIRT5 block: -3.5

What do the screens show for `Cc1ccc(NC(=S)N2CCC(NC(=O)c3ccc(C)cc3)CC2)cc1`?
PKA-R2B act: -0.1; S100A4 inh HTS: 2.3; CRFR2-BP antag: 0.9; SIRT5 block: -2.5; PKA-R1A act: 1.9

How did COc1ccc(CC(=O)Nc2ccc(C(C)=O)cc2)cc1 do in these assays?
PKA-R2B act: 3.7; S100A4 inh HTS: -1.8; CRFR2-BP antag: -2.1; SIRT5 block: -2.1; PKA-R1A act: 5.5

What do the screens show for `O=C(C[C@H]1C[C@@H]2c3cc(NS(=O)(=O)c4ccc(F)cc4)ccc3O[C@@H]2[C@@H](CO)O1)NCc1ccc(Oc2ccccc2)cc1`?
S100A4 inh HTS: 6.6; SIRT5 block: 15.2*

How did CCCC#Cc1cnc2c(c1)C(=O)N([C@H](C)CO)C[C@H](C)[C@@H](CN(C)C(=O)Nc1c(C)noc1C)O2 do in these assays?
S100A4 inh HTS: 0.9; SIRT5 block: -1.9

How did Cc1cc(C(=O)N2CCCC(C(=O)c3ccc4ccccc4c3)C2)nn1C (stereo not drawn) do in these assays?
PKA-R2B act: 4.9; S100A4 inh HTS: -3.7; CRFR2-BP antag: 12.3; SIRT5 block: -1.8; PKA-R1A act: 5.9

What do the screens show for `O=c1[nH]c2ccccc2c(O)c1SCCO`?
PKA-R2B act: 8.2; S100A4 inh HTS: 1.0; CRFR2-BP antag: 5.3; SIRT5 block: 17.7*; PKA-R1A act: -6.9

Results for CON(C)C(=O)CC(CN(Cc1ccccc1)C(=O)OC(C)(C)C)c1ccc(Cl)cc1 (stereo not drawn) ?
PKA-R2B act: -2.2; S100A4 inh HTS: 4.0; CRFR2-BP antag: 1.8; SIRT5 block: -4.2; PKA-R1A act: -2.1

What do the screens show for `CCCC#Cc1ccc2c(c1)O[C@H](CN(C)Cc1ccncc1)[C@@H](C)CN([C@@H](C)CO)S2(=O)=O`?
S100A4 inh HTS: 0.3; SIRT5 block: 6.3

How did CC(C)N1CC(C(=O)Nc2ccc(Br)c(Cl)c2)CC1=O (stereo not drawn) do in these assays?
PKA-R2B act: -2.6; CRFR2-BP antag: 60.3*; PKA-R1A act: 4.0

What do the screens show for `C[C@H]1CN([C@@H](C)CO)C(=O)c2c(c3ccccc3n2C)-c2ccccc2CO[C@@H]1CN(C)Cc1ccccc1`?
S100A4 inh HTS: 4.2; SIRT5 block: 4.5

Results for COC(C(=O)Nc1ccc(F)cc1)c1ccccc1 (stereo not drawn) ?
PKA-R2B act: -2.5; CRFR2-BP antag: 91.1*; PKA-R1A act: 3.6

How did CC(=O)Nc1ccc(NC2=C(Cl)C(=O)c3ccccc3C2=O)cc1 do in these assays?
S100A4 inh HTS: -4.3; CRFR2-BP antag: active; SIRT5 block: -4.6
